In ChEMBL document CHEMBL1817665, “Synthesis and identification of β-aryloxyquinolines and their pyrano[3,2-c]chromene derivatives as a new class of antimicrobial and antituberculosis agents” (2011):
Values after ≈ are worked out from the molar mass of the structure shown.

Columns and labels:
Bacillus subtilis = assay: Antibacterial activity against 10^8 CFU/mL Bacillus subtilis MTCC 441 by NCCLS M100-S12(M7) broth microdilution method; format: functional
How it was run: (§1)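 Broth microdilution in Mueller Hinton broth. Inoculum was adjusted by turbidity to 10^8 CFU/mL. Compounds came from 2000 µg/mL DMSO stocks. Primary screen used 500, 250 and 200 µg/mL; actives were retested at 100, 62.5, 50 and 25 µg/mL. Tubes were incubated overnight at 37 °C. […] A known-sensitivity organism was run in parallel.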

Clostridium tetani = assay: Antibacterial activity against 10^8 CFU/mL Clostridium tetani MTCC 449 by NCCLS M100-S12(M7) broth microdilution method; format: functional; how it was run: as §1
Streptococcus pneumoniae = assay: Antibacterial activity against 10^8 CFU/mL Streptococcus pneumoniae MTCC 1936 by NCCLS M100-S12(M7) broth microdilution method; format: functional; how it was run: as §1
Escherichia coli = assay: Antibacterial activity against 10^8 CFU/mL Escherichia coli MTCC 443 by NCCLS M100-S12(M7) broth microdilution method; format: functional; how it was run: as §1
Salmonella typhi = assay: Antibacterial activity against 10^8 CFU/mL Salmonella typhi MTCC 98 by NCCLS M100-S12(M7) broth microdilution method; format: functional, Salmonella enterica subsp. enterica serovar Typhi; conditions: Salmonella enterica; how it was run: as §1
Vibrio cholerae = assay: Antibacterial activity against 10^8 CFU/mL Vibrio cholerae MTCC 3906 by NCCLS M100-S12(M7) broth microdilution method; format: functional; how it was run: as §1
Aspergillus fumigatus = assay: […] activity against 10^8 CFU/mL Aspergillus fumigatus MTCC 3008 by NCCLS M100-S12(M7) broth microdilution method; format: functional
Candida albicans = assay: […] activity against 10^8 CFU/mL Candida albicans MTCC 227 by NCCLS M100-S12(M7) broth microdilution method; format: functional
[1] = system: Mycobacterium tuberculosis; assay: Antituberculosis activity against Mycobacterium tuberculosis H37Rv at 250 ug/mL after 24 hrs by Lowenstein-Jensen method; format: functional
[2] = system: Mycobacterium tuberculosis; assay: Antituberculosis activity against Mycobacterium tuberculosis H37Rv after 24 hrs by Lowenstein-Jensen method; format: functional

Molecule | MIC99 (Bacillus subtilis) | MIC99 (Clostridium tetani) | MIC99 (Streptococcus pneumoniae) | MIC99 (Escherichia coli) | MIC99 (Salmonella typhi) | MIC99 (Vibrio cholerae) | MIC99 (Aspergillus fumigatus) | MIC99 (Candida albicans) | inhibition at 250 µg/mL [1] | MIC [2]
COc1ccc2nc(Oc3ccccc3)c(C=O)cc2c1 | 100 mg/L (≈ 358 µM) | 250 mg/L (≈ 895 µM) | 200 mg/L (≈ 716 µM) | 62.5 mg/L (≈ 224 µM) | 100 mg/L (≈ 358 µM) | 200 mg/L (≈ 716 µM) | > 1000 mg/L | 1000 mg/L (≈ 3580 µM) | 42% | –
Cc1ccc2nc(Oc3ccc(Cl)cc3)c(C=O)cc2c1 | 500 mg/L (≈ 1680 µM) | 500 mg/L (≈ 1680 µM) | 250 mg/L (≈ 840 µM) | 250 mg/L (≈ 840 µM) | 100 mg/L (≈ 336 µM) | 500 mg/L (≈ 1680 µM) | 1000 mg/L (≈ 3360 µM) | 500 mg/L (≈ 1680 µM) | 93% | 310 mg/L (≈ 1040 µM)
O=Cc1cc2ccccc2nc1Oc1ccccc1 | 1000 mg/L (≈ 4010 µM) | 500 mg/L (≈ 2010 µM) | 500 mg/L (≈ 2010 µM) | 500 mg/L (≈ 2010 µM) | 500 mg/L (≈ 2010 µM) | 500 mg/L (≈ 2010 µM) | > 1000 mg/L | > 1000 mg/L | 95% | 260 mg/L (≈ 1040 µM)
NYSTATIN | – | – | – | – | – | – | 100 mg/L | 100 mg/L | – | –
O=Cc1cc2ccccc2nc1Oc1ccc(Cl)cc1 | 200 mg/L (≈ 705 µM) | 500 mg/L (≈ 1760 µM) | 62.5 mg/L (≈ 220 µM) | 100 mg/L (≈ 352 µM) | 200 mg/L (≈ 705 µM) | 500 mg/L (≈ 1760 µM) | > 1000 mg/L | 250 mg/L (≈ 881 µM) | 64% | –
COC1=CC(=O)C[C@@H](C)[C@]12Oc1c(Cl)c(OC)cc(OC)c1C2=O [GRISEOFULVIN] | – | – | – | – | – | – | 100 mg/L (≈ 283 µM) | 500 mg/L (≈ 1420 µM) | – | –
Cc1ccc2nc(Oc3ccccc3)c(C=O)cc2c1 | 250 mg/L (≈ 950 µM) | 200 mg/L (≈ 760 µM) | 500 mg/L (≈ 1900 µM) | 200 mg/L (≈ 760 µM) | 200 mg/L (≈ 760 µM) | 250 mg/L (≈ 950 µM) | 500 mg/L (≈ 1900 µM) | 250 mg/L (≈ 950 µM) | 62% | –
COc1ccc2nc(Oc3ccc(Cl)cc3)c(C=O)cc2c1 | 200 mg/L (≈ 637 µM) | 200 mg/L (≈ 637 µM) | 250 mg/L (≈ 797 µM) | 200 mg/L (≈ 637 µM) | 200 mg/L (≈ 637 µM) | 200 mg/L (≈ 637 µM) | 1000 mg/L (≈ 3190 µM) | 500 mg/L (≈ 1590 µM) | 54% | –
Cc1ccc(Oc2nc3ccccc3cc2C=O)cc1 | 500 mg/L (≈ 1900 µM) | 250 mg/L (≈ 950 µM) | 250 mg/L (≈ 950 µM) | 100 mg/L (≈ 380 µM) | 100 mg/L (≈ 380 µM) | 250 mg/L (≈ 950 µM) | 500 mg/L (≈ 1900 µM) | 500 mg/L (≈ 1900 µM) | 74% | –
Cc1ccc(Oc2nc3ccc(C)cc3cc2C=O)cc1 | 250 mg/L (≈ 901 µM) | 200 mg/L (≈ 721 µM) | 200 mg/L (≈ 721 µM) | 50 mg/L (≈ 180 µM) | 100 mg/L (≈ 361 µM) | 200 mg/L (≈ 721 µM) | 1000 mg/L (≈ 3610 µM) | 500 mg/L (≈ 1800 µM) | 84% | –
NNC(=O)c1ccncc1 [ISONIAZID] | – | – | – | – | – | – | – | – | – | 0.2 mg/L (≈ 1.46 µM)
CC1(C)S[C@@H]2[C@H](NC(=O)[C@H](N)c3ccccc3)C(=O)N2[C@H]1C(=O)O [AMPICILLIN] | 250 mg/L (≈ 715 µM) | 250 mg/L (≈ 715 µM) | 100 mg/L (≈ 286 µM) | 100 mg/L (≈ 286 µM) | 100 mg/L (≈ 286 µM) | 100 mg/L (≈ 286 µM) | – | – | – | –
COc1ccc2nc(Oc3ccc(C)cc3)c(C=O)cc2c1 | 250 mg/L (≈ 852 µM) | 500 mg/L (≈ 1700 µM) | 500 mg/L (≈ 1700 µM) | 250 mg/L (≈ 852 µM) | 250 mg/L (≈ 852 µM) | 500 mg/L (≈ 1700 µM) | 1000 mg/L (≈ 3410 µM) | 250 mg/L (≈ 852 µM) | 23% | –
